From ChEMBL document CHEMBL4007452, “Discovery of an Orally Selective Inhibitor of Signal Transducer and Activator of Transcription 3 Using Advanced Multiple Ligand Simultaneous Docking” (J Med Chem, 2017) come the findings set out here.

The test system of the series is Rattus norvegicus. In words: Apparent volume of distribution in Sprague-Dawley rat plasma at 10 mg/kg, po measured after 24 hrs by UPLC analysis. It is filed as ADME, organism-based. Particulars: in vivo. A digest of the protocol:
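Rat plasma sampled from 2 min to 24 h after a single i.v. (1 mg/kg) or p.o. (10 mg/kg) dose. Parameters were derived from the concentration-time profiles. The bioanalytical method was validated to FDA guidelines for selectivity, linearity, LLOQ, accuracy, precision, recovery, matrix effect and stability.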

With `NS(=O)(=O)c1cccc2c1C(=O)C=C(Nc1ccccc1N1CCNCC1)C2=O`, the Vz was found to be 32.0925 L/kg.
